# Measurements pooled from the literature.
# Compare with care: the assays were run in different laboratories.
Compound,organism,assay,system,conditions,quantity,value
CC[C@H](C)C[C@H](C)CCCCCCCCC(=O)N[C@H]1C[C@@H](O)[C@@H](NCCN)NC(=O)[C@@H]2[C@@H](O)CCN2C(=O)[C@H]([C@H](O)CCN)NC(=O)[C@H]([C@H](O)[C@@H](O)c2ccc(O)cc2)NC(=O)[C@@H]2C[C@@H](O)CN2C(=O)[C@H]([C@@H](C)O)NC1=O,Saccharomyces cerevisiae,"microbial growth, broth dilution",S288C,,MIC,0.25 µg/mL
N#C[C@]1(CO)O[C@@H](n2cnc3c(=O)[nH]c(N)nc32)C[C@@H]1O,Hepatitis B virus,"viral replication, qPCR",HepG2.2.15,14 days,IC50,0.5 nM
[O-][N+]1=C(c2ccc(Cl)cc2)C2=NCCN2c2ccccc21,Fusobacterium nucleatum,microbial growth,,,MIC50,≤ 0.06 µg/mL
C[C@H]1COCCN1c1nc(NCc2cccnc2C(F)(F)F)c2cccnc2n1,Clostridioides difficile,"microbial growth, broth dilution",630,,MIC,64 µg/mL
Cc1ncc([N+](=O)[O-])n1CCO,Clostridioides difficile,microbial growth,,,MIC50,0.25 µg/mL
C=C1[C@H](CO)[C@@H](O)C[C@@H]1n1cnc2c(=O)[nH]c(N)nc21,Hepatitis B virus,"viral replication, qPCR",HepG2.2.15,14 days,IC50,3 nM
CCN1CCN(C(=O)N[C@@H](C(=O)N[C@@H]2C(=O)N3C(C(=O)O)=C(CSc4nnnn4C)CS[C@H]23)c2ccc(O)cc2)C(=O)C1=O,Clostridioides difficile,"microbial growth, broth dilution",,24 h,MIC,100 µg/mL
CC(C)OC(=O)OCOP(=O)(CO[C@H](C)Cn1cnc2c(N)ncnc21)OCOC(=O)OC(C)C,Hepatitis B virus,"viral replication, qPCR",HepG2.2.15,14 days,IC50,200 nM
C[C@@H]1C[C@@H]([C@H](O)CC2CC(=O)NC(=O)C2)C(=O)[C@@H](C)C1,Saccharomyces cerevisiae,microbial growth,,,MIC,3 µM
O=C(NCc1ccc2c(c1)OCO2)c1ccc(Br)cc1F,Saccharomyces cerevisiae,microbial growth,BY4743,72 h,MIC,> 200 µM
CC(C)(C)C(=O)OCOP(=O)(COCCn1cnc2c(N)ncnc21)OCOC(=O)C(C)(C)C,Hepatitis B virus,"viral replication, qPCR",HepG2.2.15,14 days,IC50,880 nM
O=[N+]([O-])c1ccc(C2=[N+]([O-])c3ccccc3N3CCN=C23)cc1,Clostridioides difficile,microbial growth,,,MIC90,≤ 0.06 µg/mL
CC(C)OC(=O)[C@H](C)N[P@](=O)(CO[C@H](C)Cn1cnc2c(N)ncnc21)Oc1ccccc1,Hepatitis B virus,"viral replication, inhibitor",HepG2.2.15,"1 µM, 6 days",inhibition,~65%
CN[C@H](CC(C)C)C(=O)N[C@H]1C(=O)N[C@@H](CC(N)=O)C(=O)N[C@H]2C(=O)N[C@H]3C(=O)N[C@H](C(=O)N[C@H](C(=O)O)c4cc(O)cc(O)c4-c4cc3ccc4O)[C@H](O)c3ccc(c(Cl)c3)Oc3cc2cc(c3O[C@@H]2O[C@H](CO)[C@@H](O)[C@H](O)[C@H]2O[C@H]2C[C@](C)(N)[C@H](O)[C@H](C)O2)Oc2ccc(cc2Cl)[C@H]1O,Clostridioides difficile,"microbial growth, broth dilution",,24 h,MIC,1 µg/mL
O=C1Cc2ccccc2C(=O)N1O,Hepatitis B virus,"viral replication, inhibitor, qPCR",HepDES19,72 h,EC50,4200 nM
